Test system: MS2 coat protein
Assay: apparent Kd, MS2 coat protein; higher = weaker binding; RNA-MaP array; FMN 200 µM where present
Summary of the method: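 Each design was made on Illumina sequencing-chip clusters by stalled E. coli RNA polymerase and titrated with SNAP-549-labelled MS2 coat protein from 0.7 or 1.5 nM, doubling to 3 µM, in the absence and then the presence of constant ligand. The buffer was 100 mM Tris-HCl pH 7.5, 80 mM KCl, 4 mM MgCl2, BSA, DTT, yeast tRNA and Tween-20. The apparent Kd is the median of filtered per-cluster fits of binding curves, with green signal normalised to red-channel RNA signal and control-cluster median Fmax.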

[1] = designed as: OFF switch for flavin mononucleotide, no ligand
[2] = ligand present: flavin mononucleotide, designed as: OFF switch for flavin mononucleotide
[3] = designed as: ON switch for flavin mononucleotide, no ligand
[4] = ligand present: flavin mononucleotide, designed as: ON switch for flavin mononucleotide

| Sequence | apparent Kd [1] [nM] | apparent Kd [2] [nM] | apparent Kd [3] [nM] | apparent Kd [4] [nM] |
| --- | --- | --- | --- | --- |
| GAAAUACAUGAGGAUCACCCAUGUGAGGAUAUGCUAUGGAAAUAAAAAAUAAAACAUAGCAGAAGGUACAAAAG | 71.5 | 106 |  |  |
| GGGUACAUCGGAGGAUAUCAUGUGUAAACAUGAGGAUCACCCAUGUCGUACGAGAGUACGGAGAUUGAGAAGGCCGAUGUACCG |  |  | 86.7 | 16.6 |
| GGCAUGUGAGGAUAUCUGAUGUCUAACUUCGGUUAGACAUCAGAGAAGGCACAUGAGGAUCACCCAUGUCUGCC | 68.4 | 79.8 |  |  |
| UCGAUGCUAGGAUAUACGUAUACCUCCACCGUUGAUUCCUAACAUGAGGAUCACCCAUGUAGAAGGAGCAUCUA | 23.8 | 23.6 |  |  |
| UAUAAGAACGAAGGAUAUGGUUACAUGAGGAUCACCCAUGUAUGUAUAUUGAUCUAGUAUUAUAACCAGAAGGUCGAGAGUAUA | 16.1 | 27.1 |  |  |
| ACAUGAGGAUCACCCAUGUGGAGUGAAGAAGGUGGUUACUUAUGACUCUCCCAUGUACAUAGGACUGAGGAUAUUCUAAUAAUU |  |  | 88.5 | 81.7 |
| GUCCGCUCGUGAGGAUAUACAACACUGCUUCGGCAGUGUAUUAAGAUCACAUGAGGAUCACCCAUGUAGAAGGCACGAGCUGAU | 13.7 | 289 |  |  |
| GUGAAACAUGAGGAUCACCCAUGUGAGGAUAUGUUUUAGUACUGCUGACAGUACAUCUAUAGAAGGCACAAUGG | 34.8 | 54.8 |  |  |
| UAUGUUUCGCAGAAGGGAACGGUUUAUAACAAUUCAGGAUAUGCGACAUGAGGAUCACCCAUGUAGCAGUAUAUAGGGUUGAAU | 7.5 | 45.9 |  |  |
| GUGCGUGGCUAGGAUAUUGUGGAGUUUAGUCAGCGAGAAGGAGCCACAUGAGGAUCACCCAUGUGGUGUAGCUC | 17.2 | 94.5 |  |  |
| GUCAGUGUGGUAGGAUAUCGAAACGGUCAGUUACGAGAAGGGCUACAUGAGGAUCACCCAUGUAUCCAGGAUCGGCUUACAGUA | 6.16 | 6.27 |  |  |
| AAAAACGGAGGAUAUACAAAUUAAGGAAGAAAACACGAAAAACAUGAGGAUCACCCAUGUAGAAGGCCGGAAAA | 22.6 | 28.2 |  |  |
| CUAUGAAGAAUAGGAUAUUCGAUCAAGAGGAUAGAAGAAGGGUUACAUGAGGAUCACCCAUGUAUGCACAUGAGGAUCCCUUAG | 98.4 | 107 |  |  |
| GUAAACGAUGAGGAUAUAUGAUAUCAAAGCAUCAUAGAAGGCAUCACAUGAGGAUCACCCAUGUGAUCUUCUUU | 17.5 | 78.5 |  |  |
| GAAGUUGGUAGGCCCUCGGAACAUGAGGAUCACCCAUGUAAGGAGGAUAUGCCCGGUACCCGCUGGCAGAAGGCCUUAUAAGAA | 11.1 | 68.8 |  |  |
| AAUUAACUCACAGGAUAUAGCAGAGGUCGAGUGAACUUACACGCGACGAGGCUAGAAGGGUGACCACAUGAGGAUCACCCAUGU |  |  | 872 | 103 |
| CCUGUGUGAGGAUAUGGUGUUGGCCAAAAGGAAUAGCUCCUCCAGAAGGCACAUGAGGAUCACCCAUGUCGUGG | 18 | 81.9 |  |  |
| CAGGAGAACACAGGAUAUCCGUAAGACAUGAGGAUCACCCAUGUUUGUGGCCCGCCAGGGCUGACGGAGAAGGGUGACUCGCAC |  |  | 9.04 | 5.81 |
| AUUUACAAGUAAGGAUAUCGGGUAUAGUUAACUCGAGAAGGUACAUGAGGAUCACCCAUGUAGUAGAUACAUAGAACUGUUUUG | 13.6 | 12.7 |  |  |
| AUGCAGCCACCACAGGAUAUACGUGGAUCGACAUGAGGAUCACCCAUGUAUAUCCUAAUAAUUGCGUAGAAGGGUGGUCGGCUGG |  |  | 555 | 81.8 |
| AAACAGUACGAGAAGGGCUACAUGAGGAUCACCCAUGUAGACGGUCGUGUGGCAGGAUAUCGAACACACCGAAAACGGUGCGUU | 5.32 | 7.09 |  |  |
| UCUUUCGUUGUGAGGAUAUGCCCAAAUAAAAGCGGGCAGAAGGCACAUGAGGAUCACCCAUGUCCUGCGGUUUU | 22.8 | 288 |  |  |
| AGUCGGAGCAGAGGAUAUACAUGAGGAUCACCCAUGUAAAUGAAUGAAGCCAGGAAACUGGCAAUGUAGAAGGCUGCUCCGACA | 18 | 52.8 |  |  |
| UAGAAGUCAGGAUAUGCAUGGCGGGACUUGCGUCGUGGCGUGCAGAAGGGACAUGAGGAUCACCCAUGUAAAGG | 159 | 265 |  |  |
| UUAAUCUAUACAGGAUAUCCAUACGGUGCAUACGGAGAAGGGUAACAAUCAUGAGGACAUGAGGAUCACCCAUGUUCUGACCAU |  |  | 7.23 | 6.35 |
| GACAUACAUGAGGAUCACCCAUGUUCAAACGGGCAAGGAUAUGUGUGGAAACCAUACUAUACAGAAGGUGUCUGUC |  |  | 28.4 | 18.7 |
| AAUAAUUAGUAAGGAUAUACUAGUGGUUAGCUUGUAGAAGGUACAGUCUUAUGUAUAACAAAUUAACAUGAGGAUCACCCAUGU |  |  | 10.6 | 8.19 |
| AUUUCGUCAGGAUAUCCUAGUAAUUGUUUCAUAUUUACAAAGGAGAAGGGACAUGAGGAUCACCCAUGUUGGUC | 64.6 | 116 |  |  |

| Sequence | apparent Kd [1] [nM] | apparent Kd [2] [nM] | apparent Kd [3] [nM] | apparent Kd [4] [nM] |
| --- | --- | --- | --- | --- |
| GAAGAACAUGAGGAUCACCCAUGUGAUUCGCAUGUAGGAUAUGGGCACGCGCCCGCGUGUCUAGAAGGACAGGCUA |  |  | 69.3 | 109 |
| UUAAUGUGAGGAUAUCAGGUGUGCUAGCGUACUGGUACAUCUGAGAAGGCACAUGAGGAUCACCCAUGUUUCUU | 32.7 | 110 |  |  |
| AUAUAUAUAAAGAAGGUGCCAGCGAGAGCUGCACAUGAGGAUCACCCAUGUUGUCGGUGACGACGCAAGGAUAUUUAUAUAUAU |  |  | 31.6 | 7.28 |
| AAAAGCAACACAGGAUAUAUCACGGGUGAUUUGAUAGAAGGGUGAGCGAAAGAGAGCAACAUGAGGAUCACCCAUGUAUGUUUG |  |  | 304 | 184 |
| CUAGUUGUCGCAGGAUAUGCCCGCUGGUUGGAGGCAGAAGGGUGACACCAAAUAUUAUACAUGAGGAUCACCCAUGUCGCCAGC |  |  | 21.4 | 20.6 |
| GCAGACUUGCUGAAGGUGUUCCACAUGAGGAUCACCCAUGUCAAGGAUAUAACGCGUCCGGCCCGUUAGAAGGUGACAGUUUGC | 368 | 229 |  |  |
| AGUAUACAUGAGGAUCACCCAUGUCUGUAACGGACAGGAUAUGCGUUGCAUCACUGUAAUGCAGAAGGGUCCUGUA |  |  | 296 | 45.2 |
| GGUACCAUCACAGGAUAUGCUUUCCUUUGGAAAGCAGAAGGGUGUAACAUGAGGAUCACCCAUGUGGUGCCAGGGCGUGAGCCC |  |  | 184 | 13 |
| AAAAAAAAAACUCAGGAUAUAGAUUGUAGAACAUGAGGAUCACCCAUGUAGUGAAAGAAGAGAGACUAGAAGGGAGUAAAAAAAAA |  |  | 85.7 | 74.7 |
| UUUUAACAUGAGGAUCACCCAUGUGAGGAUAUCGUUAUUUUUAUUAAUAUUAAUAAAACGAGAAGGCACAUUUU | 104 | 114 |  |  |
| CGGCACCAAGGAUAUACAUGAGGAUCACCCAUGUUUUUUGGGCCCUAAAGAUCUACGUGUAGAAGGUGGGUCGA | 58.8 | 59.6 |  |  |
| AAUAUGUUGCAGAAGGCUAUGUUGUGGUAGUACCUCAUGACAUGAGGAUCACCCAUGUUUGUGUUGGAGGAUAUGCAAUAUAUU | 12.7 | 40.6 |  |  |
| GUACUACCCACAGAUAACUUAGCCAGAAGGGUCUACAUGAGGAUCACCCAUGUGGUCCAAAGUGGACAGGAUAUGGAAACGGUU | 139 | 12.2 |  |  |
| AAAAGGUGAGGAUAUUCGGCGCCGGGAAGGUUGGUGCGGAUGAAGAAGGCACAUGAGGAUCACCCAUGUAAUAA | 63 | 49.1 |  |  |
| AAUGAGACCGCAGGAUAUCCACAUGAGGAUCACCCAUGUUCUCAGACCGGAAGCACGAUCUGCGAGGAGAAGGGCGACCUCAUA |  |  | 716 | 53.1 |
| UCUCUUCUGUAGAAGGCCCAACUUGUGAAGAUAACGAUACUAUAGAAGUAGGGAGGAUAUACAUGAGGAUCACCCAUGUAGGAA | 8.09 | 15.8 |  |  |
| AAAGUUGGUAGGCCCUCGGCACAUGAGGAUCACCCAUGUAAGGAGGAUAUGCCCGGUACCCGCUGGCAGAAGGCCUUAUAAGAA | 12.2 | 110 |  |  |
| CAGAACGUCUGAUGAGACCCGCGGCAGGAUAUGCCUGACGUGGACAUGAGGAUCACCCAUGUAAGGCAGAAGGGCCGUUCAGUG | 23 | 95.5 |  |  |
| UGUUGUAUUACAGGAUAUCUAGUAUUUUUAUUCAGAGAAGGGUAUUCACAUGAGGAUCACCCAUGUAUAUACGAGGAAGUUGUG |  |  | 45.2 | 46.2 |
| AAGGAUAGAGGAUAUAUAUAGAUACAGAUUCAUGUAGAACUACAUGAGGAUCACCCAUGUAGAAGGCUAUCCUA | 15.7 | 60.4 |  |  |
| AUGAGAGCAGGAUAUGCAGGUGUGCCGGAAGAAAGAAGAGGACAUGAGGAUCACCCAUGUAGAAGGGCUAACCC | 41.1 | 19.8 |  |  |
| AAAAAGUCAGGAUAUGCGAAGGCGUCUGAUAGACGAGGCUAGCAGAAGGGACAUGAGGAUCACCCAUGUAAAAA | 31.9 | 45.2 |  |  |
| UUUUAACAUGAGGAUCACCCAUGUGAGGAUAUCGAAAUUUAUAUUAAUAUUAUUUAUUCGAGAAGGCACAUUUU | 120 | 145 |  |  |
| UAAGUAAGUGCAGGAUAUUUAAGAAGAACAUGAGGAUCACCCAUGUGAGGAUCACCCAUGUAAAAGGAGAAGGGCAGAGUAUGA | 960 | 1220 |  |  |
| UUUACGUGAGGAUAUGCGAAUAGAACGUAAGACAUACAGACGCAGAAGGCACAUGAGGAUCACCCAUGUGAACC | 20.5 | 41.4 |  |  |
| UGUGUCCGUAGAGGAUAUCCGGGCGUUCGGCUAGGAGAAGGCUGCGACACAUGAGGAUCACCCAUGUAGGUUGUGUCUCUCUAC | 51.6 | 275 |  |  |
| AUAAGCUCGUCAGGAUAUGCGACACUGUGUCAGCAGUGUGGUAUGAUCACAUGAGGAUCACCCAUGUAGAAGGGACGAGCUUAU | 6.34 | 14.3 |  |  |
